In one assay the test system is LNCaP. Put plainly: Induction of apoptosis in human LNCAP cells assessed as caspase 3/7 activation after 24 hrs Caspase-Glo 3/7 assay. In kind it is functional, cell-based. Particulars: lncap.
Assay [1] has as its system PC-3. Put plainly: Induction of apoptosis in human PC3 cells assessed as caspase 3/7 activation after 24 hrs by Caspase-Glo 3/7 assay. In kind it is functional, cell-based. Particulars: PC-3, 24 h.
The target of assay [2] is T1, Alpha-1A adrenergic receptor (Homo sapiens, UniProt P35348).
T1 sequence (P35348 whole entry): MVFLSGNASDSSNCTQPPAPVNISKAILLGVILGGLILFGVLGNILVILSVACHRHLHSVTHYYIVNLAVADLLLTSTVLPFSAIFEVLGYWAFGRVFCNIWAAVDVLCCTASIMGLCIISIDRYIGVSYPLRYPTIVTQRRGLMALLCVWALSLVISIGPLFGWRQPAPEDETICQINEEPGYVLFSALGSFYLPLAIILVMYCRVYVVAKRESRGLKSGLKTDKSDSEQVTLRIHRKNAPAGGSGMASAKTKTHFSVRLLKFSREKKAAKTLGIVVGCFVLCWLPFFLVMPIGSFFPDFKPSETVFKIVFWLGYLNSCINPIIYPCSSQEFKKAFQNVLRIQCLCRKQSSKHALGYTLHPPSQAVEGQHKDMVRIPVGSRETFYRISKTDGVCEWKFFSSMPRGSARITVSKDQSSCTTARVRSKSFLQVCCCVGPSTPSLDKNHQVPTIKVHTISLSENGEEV
Put plainly: Displacement of [3H]prazosin from human alpha1A adrenoceptor expressed in CHO cells. In kind it is cell-based. The method, boiled down:
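Radioligand competition binding used [3H]prazosin on membranes of CHO cells expressing human α1a, α1b or α1d adrenoceptor. IC50 values were converted to pKi by the Cheng-Prusoff equation. Data come from two to three experiments run in triplicate, agreeing within ±20%.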
(Displacement assays read how much labelled ligand stays bound in the presence of the test substance.)

Assay [3] addresses T2, Alpha-1D adrenergic receptor (Rattus norvegicus) (UniProt P23944).
T2 sequence (whole entry): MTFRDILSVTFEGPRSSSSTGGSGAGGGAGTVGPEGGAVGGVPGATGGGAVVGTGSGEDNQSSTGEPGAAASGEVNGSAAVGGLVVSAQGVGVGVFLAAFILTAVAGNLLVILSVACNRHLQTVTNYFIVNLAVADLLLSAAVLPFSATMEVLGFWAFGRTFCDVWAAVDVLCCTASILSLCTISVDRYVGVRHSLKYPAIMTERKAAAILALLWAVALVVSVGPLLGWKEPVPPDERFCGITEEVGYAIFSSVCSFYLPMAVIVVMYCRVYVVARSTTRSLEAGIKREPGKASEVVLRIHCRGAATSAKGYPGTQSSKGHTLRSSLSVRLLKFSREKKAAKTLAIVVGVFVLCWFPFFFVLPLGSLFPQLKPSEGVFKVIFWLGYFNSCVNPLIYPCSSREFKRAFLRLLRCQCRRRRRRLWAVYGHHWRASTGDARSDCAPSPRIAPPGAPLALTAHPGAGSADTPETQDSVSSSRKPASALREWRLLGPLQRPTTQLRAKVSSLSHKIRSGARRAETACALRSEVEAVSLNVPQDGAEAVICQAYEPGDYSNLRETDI
As to the kind of experiment: (§1) Antagonist activity at rat Alpha-1D adrenoceptor assessed as inhibition if norepenephrine-induced contraction of thoracic aorta. In kind it is functional, tissue-based. In short, it runs like this:
(§2)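 Isolated rat tissue contraction assay. The α1A response used vas deferens with (-)-noradrenaline as agonist, α1D used thoracic aorta with (-)-noradrenaline, and α1B used spleen with (-)-phenylephrine. pA2 values are means ± SEM over three antagonist concentrations, each tested at least four times. Where the Schild slope differed from unity, pKB was calculated by van Rossum at the lowest antagonist concentration giving log(CR−1) ≥0.5.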

For a further assay, the system named is DU-145. Put plainly: Induction of apoptosis in human DU145 cells assessed as caspase 3/7 activation after 24 hrs Caspase-Glo 3/7 assay. It counts as functional, cell-based. The conditions noted are these: du-145.
The test system of the next assay is NHDF. Put plainly: Induction of apoptosis in human NHDF cells assessed as caspase 3/7 activation after 24 hrs Caspase-Glo 3/7 assay. It counts as functional, cell-based.
Assay [4] relates to PC-3. Put plainly: Antiangiogenic activity in human PC3 cells xenografted in NU/NU mouse assessed as reduction vascularization at 3 mg/kg by immunohistochemistry. In kind it is functional, organism-based. The arrangement: dose 3 mg/kg. In short, it runs like this: (§3)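 Vascularization of PC-3 flank tumors from nude mice dosed orally was assessed by immunohistochemistry with rat anti-mouse CD31 monoclonal antibody as endothelial marker. Doses were 0.3, 1 and 3 mg/kg.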
On the technique in general: Xenograft models place foreign cells or tissue in a host animal.

Assay [5] relates to PC-3. As to the kind of experiment: Antitumor activity against human PC3 cells xenografted in NU/NU mouse at 0.3 mg/kg, po after 21 days relative to control. It counts as functional. In short, it runs like this:
(§4)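 Male nude mice carried subcutaneous left-flank tumors from injected PC-3 cells. Drug was given orally once daily for 21 consecutive days. There were five groups of six mice, treated and control. Tumor growth is reported as mean ± SEM, analysed by ANOVA and Student t-test against control.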

In assay [6] the test system is PC-3. Put plainly: Induction of apoptosis in human PC3 cells xenografted in NU/NU mouse assessed as DNA fragmentation at 0.3 to 3 mg/kg by agarose gel electrophoresis. It counts as functional, organism-based. The method, boiled down: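 DNA from PC-3 subcutaneous tumors of orally treated nude mice was run on an electrophoretic gel. Apoptosis was scored as a DNA ladder pattern.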

The target of assay [7] is T3, Alpha-1D adrenergic receptor (Rattus norvegicus, UniProt P23944).
T3 sequence (P23944 whole entry): T2 sequence (whole entry)
The assay is described as §1. In kind it is functional, tissue-based. Particulars: read-out: pA2 (converted). The method, boiled down: as §2

Assay [8] deals with PC-3. Put plainly: Antiangiogenic activity in human PC3 cells xenografted in NU/NU mouse assessed as reduction vascularization at 1 mg/kg by immunohistochemistry. It counts as functional, organism-based. The arrangement: dose 1 mg/kg. In short, it runs like this:
as §3

Assay [9] relates to PC-3. As to the kind of experiment: Antiangiogenic activity in human PC3 cells xenografted in NU/NU mouse assessed as reduction vascularization at 0.3 mg/kg by immunohistochemistry. It counts as functional, organism-based. The arrangement: dose 0.3 mg/kg. In short, it runs like this:
as §3

The test system of assay [10] is PC-3. As to the kind of experiment: Antitumor activity against human PC3 cells xenografted in NU/NU mouse after 21 days. In kind it is functional. The method, boiled down: as §4

For orientation: EC50 means the concentration giving half of the maximal effect. A word on the Ki: it is the dissociation constant of the complex between target and ligand, obtained from inhibition or displacement. Higher therefore signals weaker binding. The pKb is the negative decadic logarithm of the Kb, by convention in mol/L.

The structures appear in SMILES notation. Calls of active or inactive are those of the source. The calls are words filed in the database; no cut-off is given here.

Take `COc1cc2nc(N(C)CCCCCCN(C)C(=O)C3COc4ccccc4O3)nc(N)c2cc1OC` (configuration not stated): the EC50 in the assay on LNCaP, in the assay with PC-3 [1], with DU-145 and with NHDF was 10 µM throughout. For the same compound, affinity in assay [2] was put at a Ki of 0.00186 µM. The negative logarithm of the Kb (pKb) in assay [3] was determined as 8.64.

Regarding `COc1cc2nc(N3CCN(C(=O)C4COc5ccccc5O4)[C@H]4CCCC[C@@H]43)nc(N)c2cc1OC` (relative stereo), the EC50 in the assay with LNCaP, with PC-3 [1], with DU-145 and in the assay with NHDF was 10 µM each time. Also, in assay [2], the affinity, expressed as Ki, was 0.0813 µM. The pKb in [3] is 6.88.

As to `COc1cc2nc(N3CCN(C(=O)C4COc5ccccc5O4)[C@H]4CCCC[C@H]43)nc(N)c2cc1OC` (relative stereo) [CYCLODOXAZOSIN], the EC50 in the assay with PC-3 [1] was 1.86 µM; in the assay on NHDF, greater than 10 µM. This compound had a Ki in assay [2] of 0.00282 µM. Further, the result in the assay with PC-3 [4], in the assay with PC-3 [6], in the assay with PC-3 [8] and in the assay on PC-3 [9] was Active. For the same compound, the Activity was 21% in the assay with PC-3 [5] and “Dose-dependent effect” in the assay with PC-3 [10]. Further, the Kb in [7] is 0.0407 µM.

Source of the values: ChEMBL document CHEMBL1151946, “Doxazosin-related alpha1-adrenoceptor antagonists with prostate antitumor activity” (J Med Chem, 2009).
